From PubChem
S1P4 antagonist: S1P4 receptor antagonists, primary screen, cell-based; Sphingosine 1-phosphate receptor 4 (Homo sapiens), O95977; S1P4-expressing cells, antagonist mode, reporter read-out; inhibition, % at 4.98 µM; 0.26% of 220,000 active; AID 1510, 2009; in the data active = inhibition above about 29%;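 note: 0% = wells stimulated with agonist and 100% = vehicle wells without agonist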
NPY-Y2 antag: NPY-Y2 receptor antagonists, primary screen, cell-based; NPY-Y2 expressing cells, antagonist mode; Neuropeptide Y receptor type 2 (Homo sapiens), P49146; inhibition, % at 2.7 µM; 0.99% of 140,000 active;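 note: 0% = vehicle with agonist challenge and 100% = reference antagonist with challenge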
Target sequence (P49146 whole entry, looked up): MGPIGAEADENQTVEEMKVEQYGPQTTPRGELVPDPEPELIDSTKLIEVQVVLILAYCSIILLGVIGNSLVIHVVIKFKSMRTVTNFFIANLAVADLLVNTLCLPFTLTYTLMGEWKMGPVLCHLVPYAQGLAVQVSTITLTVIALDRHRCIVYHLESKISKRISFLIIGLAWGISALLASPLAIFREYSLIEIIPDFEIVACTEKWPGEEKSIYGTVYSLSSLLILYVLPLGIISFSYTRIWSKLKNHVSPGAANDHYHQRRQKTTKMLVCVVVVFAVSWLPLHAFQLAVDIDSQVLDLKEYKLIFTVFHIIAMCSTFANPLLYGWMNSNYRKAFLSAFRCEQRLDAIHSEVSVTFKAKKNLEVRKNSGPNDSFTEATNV
NPY-Y2 PAM-ag: NPY-Y2 potentiators or agonists, primary screen, cell-based | cells expressing NPY-Y2, potentiator/agonist read-out | AID 1359, 2008 | Neuropeptide Y receptor type 2 (Homo sapiens), P49146 | activation, % at 3.6 µM | 0.45% of 220,000 active; in the data active = activation above about 27%;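 note: cells stimulated with NPY near EC25 plus isoproterenol at EC100; 0% = vehicle plus submaximal agonist and 100% = vehicle plus saturating agonist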
NPY-Y1 PAM-ag: NPY-Y1 receptor potentiators or agonists, primary screen, cell-based; NPY-Y1 expressing cells, potentiator/agonist activation; activation, % at 3.6 µM; 0.37% of 220,000 active; AID 1304, 2008; in the data active = activation above about 33%, passing the limit was not always enough;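 note: cells stimulated with NPY at EC10 then isoproterenol at EC100; 0% = low agonist plus stimulus and 100% = saturating agonist plus stimulus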
NPY-Y1 antag: NPY-Y1 receptor antagonists, primary screen, cell-based | HEK293-CNG Y1 cells, membrane potential fluorescence; NPY at EC95, then isoproterenol | AID 1040, 2008 | inhibition, % at 3.6 µM | 1% of 200,000 active | Neuropeptide Y receptor type 1 (Homo sapiens), P25929;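 active = inhibition above the campaign mean inhibition of all tested compounds plus 3 SD, cut at about 20% in these data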;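 note: 0% = DMSO wells given NPY plus isoproterenol and 100% = isoproterenol alone without NPY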
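Benchmarks – high control isoproterenol alone, low control NPY with isoproterenol · Material – HEK293 Y1/CNG channel cell line · Times – dye 3 h, compound 60 min room temperature, stimulation 45 min · Probe or stimulus – NPY (25 nM), isoproterenol (1 µM), Ro 20-1724 (25 µM) · Evaluation – % inhibition of NPY effect · Signal – fluorescence, membrane potential probe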
S1P4 agonist: S1P4 receptor agonists, primary screen, cell-based | activation, % at 4.98 µM | S1P4-expressing cell line, agonist reporter assay | 0.35% of 220,000 active | Sphingosine 1-phosphate receptor 4 (Homo sapiens), O95977; in the data active = activation above about 11%;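 note: 0% = DMSO vehicle and 100% = reference agonist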
NPY1 antag conf: NPY-Y1 receptor antagonists, retest of hits, confirmation, HEK293-CNG cells, membrane potential fluorescence, triplicate; shares compounds with NPY-Y1 antag; cAMP; NPY challenge against isoproterenol-raised cAMP; inhibition, % at 3.6 µM; 21% of 1,200 active; in the data active = inhibition above about 20%;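 note: 0% = vehicle with agonist plus stimulus and 100% = stimulus alone without agonist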
NPY2 antag ctr: NPY-Y2 receptor antagonists, selectivity check, confirmation, counter-screen for NPY-Y1 antagonist project, HEK293-CNG cells, membrane potential fluorescence, triplicate | shares compounds with NPY-Y1 antag | antagonism; cells given NPY, then isoproterenol | inhibition, % at 3.6 µM | 28% of 1,200 active;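 note: 0% = DMSO with agonist challenge and 100% = reference antagonist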
* marks the source's active call; other numbers are inactive results; x = not tested or not shown. The list is not random: actives were taken first. Their share in the collection is about 2.4%. Cut-off read from the data, not from the text of the source, unless noted: active = inhibition above about 17%; inactive = the rest.

SMILES | S1P4 antagonist | NPY-Y2 antag | NPY-Y2 PAM-ag | NPY-Y1 PAM-ag | NPY-Y1 antag | S1P4 agonist | NPY1 antag conf | NPY2 antag ctr
CCNC(=O)COc1ccc2ccccc2c1 | -10 | 2 | 11 | 4 | 2 | -3 | x | x
CC(C)c1ccc(N2CCN(C(=O)c3ccccc3NC(=O)/C=C\C(=O)O)CC2)cc1 | -16 | -3 | -16 | -2 | -5 | -1 | x | x
CCC(C)(C(=O)NC1CCCC1)N(Cc1ccco1)C(=O)c1ccc2c(c1)OCO2 (configuration not stated) | -19 | 14 | -20 | 0 | 37* | 0 | 17 | 12
O=C(/C=C/c1ccccc1)NCCSCc1ccc(Cl)cc1 | -18 | 13 | -35 | -43 | 21* | 5 | 6 | 10
Clc1ccc2c(c1)C(N1CCNCC1)Cc1ccccc1S2 (configuration not stated) | 8 | 7 | 2 | 1 | 4 | 0 | x | x
Cc1ccc(SCC(=O)O/N=C(\N)c2ccc([N+](=O)[O-])cc2)cc1 | -6 | 7 | -10 | -1 | 13 | 0 | x | x
COc1ccc(NC(=O)CN2CCN(S(=O)(=O)c3ccc(Cl)cc3)CC2)cc1Cl | 9 | -1 | 17 | 8 | 6 | 0 | x | x
Cc1ccc(C(=O)c2nc3c(n2O)CCCC3)cc1 | -13 | 2 | -8 | -4 | -7 | -4 | x | x
O=C(CCn1c(=O)sc2ccccc21)NC1=NCCS1 | -6 | 4 | 5 | 7 | 1 | 2 | x | x
CCn1cc(C(=O)OCC(=O)OC2CC(C)CCC2C(C)C)c(=O)c2ccc(C)nc21 (configuration not stated) | -11 | 4 | -1 | -22 | 21* | -1 | 11 | 8
CC/C(=N\Nc1ccc([N+](=O)[O-])cc1)c1ccccc1 | 16 | x | 4 | 21 | -5 | 3 | x | x
O=C(c1cnccn1)N(Cc1ccco1)C1(C(=O)NC2CCCCC2)CCCCC1 | -10 | 15 | 9 | 13 | 31* | -1 | 27* | 12
C=CCNC(=S)N/N=C/c1ccc(C(C)(C)C)cc1 | -9 | x | -34 | -28 | 23* | 0 | 11 | 6
O=C(NC(=S)NCc1ccc(F)cc1)c1ccccc1 | -14 | 6 | -13 | -17 | 23* | 4 | 4 | 3
Cc1noc(C)c1CSc1nc2[nH]ncc2c(=O)n1-c1ccccc1 | -12 | 7 | -18 | -2 | 21* | -2 | 8 | 15
COC(=O)[C@@]1(Cc2ccc(F)cc2)[C@H]2c3cc(C(=O)N(C)C)n(Cc4ccc(OC(F)(F)F)cc4)c3C[C@H]2CN1C(=O)c1ccccc1 | 13 | 16 | 14 | -6 | 35* | 0 | 9 | 4
COc1cc(/C=C/C(=O)NC(C)CCc2ccccc2)cc(OC)c1OC (configuration not stated) | -20 | 5 | -9 | -18 | 22* | 3 | 6 | 10
COC(=O)C1=CN(CCOC23CC4CC(CC(C4)C2)C3)C=C(C(=O)OC)C1c1ccsc1 | 15 | x | -39 | -23 | 31* | 1 | 41* | 24*
CC(=O)c1ccc(NC(=S)Nc2ccc(N3CCOCC3)cc2)cc1 | 5 | x | 10 | -2 | -2 | 1 | x | x
OCC1(Cc2ccccc2Cl)CCN(C/C=C/c2ccccc2)CC1 | -14 | x | -29 | -22 | 27* | 2 | 15 | 12
Cc1c(Cl)cccc1NC(=O)COc1ccc(S(=O)(=O)N2CCOCC2)cc1 | -4 | 5 | 3 | 14 | 1 | 1 | x | x
COc1ccccc1OCC(=O)Nc1cccc(-c2nc3ccccc3o2)c1 | -15 | 14 | -27 | -67 | 20* | 0 | 16 | 10
Cn1c(=O)c(C(=O)COc2ccc(F)cc2Cl)c(N)n(Cc2ccccc2)c1=O | -20 | x | -19 | 0 | 32* | 1 | 10 | 55*
Cc1cccc(C(=O)Nc2cccc(OC(=O)c3cccc(C)c3)c2)c1 | 3 | 17 | -24 | -3 | 27* | 0 | 17 | 11
Cc1cc(C)c2c(CC(=O)Nc3ccc(Cl)cn3)coc2c1 | -16 | 8 | -11 | -24 | 8 | -1 | x | x
SMILES | S1P4 antagonist | NPY-Y2 antag | NPY-Y2 PAM-ag | NPY-Y1 PAM-ag | NPY-Y1 antag | S1P4 agonist | NPY1 antag conf | NPY2 antag ctr
Cc1ccc(Cn2c(=N)c(C(=O)NCc3ccco3)cc3c(=O)n4ccccc4nc32)cc1 | 0 | 10 | -3 | 15 | 36* | 4 | 9 | 9
O=C(Cn1c(C(=O)N2CCN(C3CCCCC3)CC2)cc2sccc21)c1ccccc1 | 0 | 15 | -36 | -35 | 22* | -1 | 10 | 8
CCCCOc1c(Br)cc(/C=C2\N=C(C)OC2=O)cc1OCC | 7 | 0 | -7 | 2 | 6 | -4 | x | x
NC(=O)CSc1nnc(-c2cccs2)n1Cc1ccco1 | -16 | x | -8 | 9 | x | 0 | x | x
Cc1cccc(NC(=O)CN2C(=O)CSC2=O)c1 | -8 | x | -11 | -4 | -3 | -1 | x | x
COc1ccccc1-c1cc(C(=O)N2CCCc3ccccc32)no1 | 6 | x | -12 | -10 | 7 | 2 | x | x
NS(=O)(=O)c1ccc(CNS(=O)(=O)c2cccc3nonc23)cc1 | -20 | x | -2 | 16 | x | 2 | x | x
CC(C)OC(=O)Cn1c(=O)sc2ccccc21 | -6 | 0 | 5 | 20 | 0 | 0 | x | x
COc1ccc(CNCC(O)(c2ccc(F)cc2)c2ccc(F)cc2)cc1 | -2 | x | -4 | 1 | 32* | -1 | 10 | 11
CCCN1CNC(=S)N(c2cccc(C)c2)C1 | -5 | x | 9 | -4 | x | -1 | x | x
